Source: ChEMBL document CHEMBL1152629, “Discovery and structure-activity relationship analysis of Staphylococcus aureus sortase A inhibitors” (Bioorg Med Chem, 2009)
Values after ≈ are worked out from the molar mass of the structure shown. Active and inactive are the calls of the source. The calls are words filed in the database; no cut-off is given here.

Legend:
[1] = Inhibition of Staphylococcus aureus sortase A deltaN59 mutant assessed as Dap(Dnp) hydrolysis by FRET assay based enzyme kinetics assay; conditions: read-out: Ki(app)
[2] = Inhibition of Staphylococcus aureus sortase A deltaN59 mutant assessed as Dap(Dnp) hydrolysis by FRET assay
[3] = Inhibition of Bacillus anthracis sortase A by FRET assay
Summary of the method: (§1)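 B. anthracis SrtA (1.5–15 µM final) preincubated 1 h at 25 °C with compound (0.08–400 µM final, Me2SO) in 20 mM HEPES, 5 mM CaCl2, pH 7.5. Reaction started with 100 µM Abz-LPETG-Dap(Dnp) substrate. Fluorescence read at ex 335/em 420 nm. IC50 from fit of initial velocities, three independent data sets, Hill equation.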

[4] = system: Staphylococcus aureus; experiment: Antimicrobial activity against Staphylococcus aureus Newman by microtiter broth dilution method; type: functional
Summary of the method: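 S. aureus Newman overnight culture diluted to OD600 0.01, incubated at 37 °C, diluted to OD600 0.005; compound added at final 0.1–100 µM. OD600 followed during overnight growth at 37 °C in plate reader. Growth percentage relative to no-inhibitor cultures and to 10 µg/mL erythromycin. Triplicate.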

[5] = Inhibition of Bacillus anthracis sortase A by FRET-based enzyme kinetics assay; conditions: read-out: Ki(app); summary of the method: as §1
[6] = system: Staphylococcus aureus

Row | SMILES | IC50 [2] [µM] | also measured
1 | CCOc1c(S)cnn(-c2ccccc2)c1=O |  | Ki [1]: 0.2 µM
2 | COc1c(O)cnn(-c2ccccc2)c1=O | > 50 | IC50 [3]: > 50 µM
3 | CCOc1c(SSC)cnn(-c2ccccc2)c1=O |  | Ki [1]: 0.4 µM
4 | CCOc1c(Cl)cnn(-c2cc(Cl)cc(Cl)c2)c1=O | > 50 | 
5 | CC1=NN(c2ccccc2)C(=S)/C1=C/Nc1ccc([N+](=O)[O-])cc1O | 9.6 | 
6 | O=c1c(Cl)c(Cl)cnn1C1CCCCC1 | > 50 | IC50 [3]: 14 µM
7 | CC1=NN(c2ccccc2)C(=S)/C1=C/Nc1ccccc1Cl | 54 | 
8 | CCOc1cnn(-c2ccccc2)c(=O)c1Cl | 1 | 
9 | CC1=NN(c2ccccc2)C(=S)/C1=C/NC1CCCCC1 | 115 | 
10 | O=c1c(Cl)c(Cl)cnn1-c1cc(Cl)cc(Cl)c1 | 61 | 
11 | O=C(/C=C/c1ccc([N+](=O)[O-])cc1)c1ccccc1 | 51 | 
12 | CN1C(=O)/C(=C/c2ccc(-c3ccccc3)o2)SC1=S | 405 | 
13 | COc1c(Cl)cnn(-c2cc(Cl)cc(Cl)c2)c1=O | > 50 | 
14 | O=c1c(OCc2ccccc2)c(O)cnn1-c1ccccc1 | > 50 | IC50 [3]: > 50 µM
15 | CCOc1cnn(-c2cccc(F)c2)c(=O)c1Cl | > 50 | 
16 | CCOc1cnn(-c2cccc(F)c2)c(=O)c1S | 5.7 | IC50 [3]: 0.9 µM
17 | CC1=NN(c2ccccc2)C(=S)/C1=C/Nc1ccc(/N=N/c2ccccc2)cc1 | 9 | Activity [4]: inactive
18 | CCOc1c(Cl)cnn(-c2cccc(Br)c2)c1=O | > 50 | 
19 | COc1cnn(-c2ccccc2)c(=O)c1S | 9.3 | 
20 | CCCN1C(=O)/C(=C/c2ccc(-c3ccccc3)o2)SC1=S | 186 | 
21 | CSc1cnn(-c2ccccc2)c(=O)c1Cl | > 50 | 
22 | CCOc1c(SS)cnn(-c2ccccc2)c1=O | 1.5 | IC50 [3]: 1.2 µM

Row | SMILES | IC50 [2] [µM] | also measured
23 | O=c1c(Cl)c(Cl)cnn1-c1ccccc1 | > 50 | 
24 | CC1=NN(c2ccccc2)C(=O)/C1=C/Nc1ccc([N+](=O)[O-])cc1 | 56 | Ki [1]: 0.3 µM
25 | COc1c(Cl)cnn(-c2ccccc2)c1=O | > 50 | 
26 | CCOc1cnn(-c2ccc([N+](=O)[O-])cc2)c(=O)c1Cl | 219 | 
27 | COc1c(Cl)cnn(-c2cccc(C)c2)c1=O | > 50 | 
28 | O=C1/C(=C/c2cc([N+](=O)[O-])cc(Br)c2O)SC(=S)N1c1ccc([N+](=O)[O-])cc1 | 12 | 
29 | O=c1c(Cl)c(Cl)cnn1-c1cccc(F)c1 | > 50 | 
30 | CC1=NN(c2ccccc2)C(=S)/C1=C/Nc1ccc(I)cc1 | 42 | 
31 | CSc1cnn(-c2ccccc2)c(=O)c1O | > 50 | 
32 | CC1=NN(c2ccccc2)C(=S)/C1=C/Nc1ccc(C)c(C)c1 | 52 | 
33 | COc1c(Cl)cnn(C2CCCCC2)c1=O | > 50 | 
34 | CC1=NN(c2ccc(C)cc2)C(=O)/C1=C/Nc1ccc([N+](=O)[O-])cc1 | 62 | 
35 | CCOc1c(S)cnn(-c2cccc(Br)c2)c1=O | > 50 | 
36 | O=C1/C(=C/c2ccc(-c3ccccc3)o2)SC(=S)N1Cc1ccccc1 | 492 | 
37 | CC1=NN(c2ccccc2)C(=S)/C1=C/Nc1ccc(C)cc1C | 68 | 
38 | Cc1ccc(/C=C2\SC(=S)N(c3cccc(Cl)c3)C2=O)cc1[N+](=O)[O-] | > 1000 | 
39 | CC1=NN(c2ccccc2)C(=S)/C1=C/Nc1c(Br)cc(Br)cc1Br |  | Activity [4]: inactive; Ki [5]: 1.7 µM
40 | Cc1ccc(N2C(=O)/C(=C/c3cc(Br)c(O)c([N+](=O)[O-])c3)SC2=S)c(C)c1 | 35 | 
41 | CCN1C(=O)/C(=C/c2ccc(-c3cccc(Cl)c3)o2)SC1=S | 109 | 
42 | O=c1c(Cl)c(Cl)cnn1-c1ccc([N+](=O)[O-])cc1 | > 50 | 
43 | CC1=NN(c2ccccc2)C(=S)/C1=C/Nc1ccccn1 | 0.76 | Activity [4]: inactive; IC50 [3]: 1.4 µM
44 | COc1c(S)cnn(-c2cccc(Cl)c2)c1=O | 4.5 | MIC [4]: > 1000 µM; Activity [6]: 50%

Row | SMILES | IC50 [2] [µM] | also measured
45 | CCOc1c(SSc2ccccn2)cnn(-c2ccccc2)c1=O |  | Ki [1]: 0.03 µM
46 | CC1=NN(c2ccccc2)C(=S)/C1=C/Nc1ccc([N+](=O)[O-])cc1Br | 8.9 | 
47 | CCOc1c(S)cnn(-c2ccc([N+](=O)[O-])cc2)c1=O | 30 | 
48 | CCOc1cnn(-c2cccc(C)c2)c(=O)c1S | 3.1 | Activity [4]: inactive
49 | CCN1C(=O)/C(=C/c2ccc(-c3ccccc3[N+](=O)[O-])o2)SC1=S | 104 | 
50 | CC1=NN(c2ccccc2)C(=S)/C1=C/Nc1ccc([N+](=O)[O-])cc1 |  | MIC [4]: > 1000 µM; Activity [6]: 58%
51 | CC1=NN(c2ccccc2)C(=S)/C1=C/Nc1ccc([N+](=O)[O-])cc1[N+](=O)[O-] | 6.8 | 
52 | CC1=NN(c2ccc(Cl)cc2)C(=O)/C1=C/Nc1ccc([N+](=O)[O-])cc1 | 48 | 
53 | C=CCN1C(=O)/C(=C/c2ccc(-c3ccccc3)o2)SC1=S | 199 | IC50 [3]: 27 µM
54 | CCSc1c(S)cnn(-c2ccccc2)c1=O |  | Activity [4]: inactive; Ki [1]: 1.4 µM; Ki [5]: 0.3 µM
55 | Cc1cccc(-n2ncc(Cl)c(Cl)c2=O)c1 | > 50 | 
56 | Cc1ccc(N2C(=O)/C(=C/c3cc([N+](=O)[O-])cc(Br)c3O)SC2=S)c(C)c1 | 3.7 | MIC [4]: 10 µM (≈ 4.65 µg/mL); Activity [6]: 84%
57 | CCOc1c(Cl)cnn(-c2cccc(C)c2)c1=O | > 50 | 
58 | CCOc1c(Cl)cnn(-c2cccc(F)c2)c1=O | > 50 | 
59 | CCOc1cnn(C2CCCCC2)c(=O)c1Cl | > 50 | 
60 | CCOc1cnn(-c2cccc(C)c2)c(=O)c1Cl | > 50 | 
61 | CCOc1cnn(-c2cc(Cl)cc(Cl)c2)c(=O)c1S | 166 | IC50 [3]: 5.2 µM
62 | CC(=O)c1ccc(/N=C2\C(=O)NN=C2C)cc1 | 26 | 
63 | Cc1ccc(N2C(=O)/C(=C/c3cccc([N+](=O)[O-])c3)SC2=S)c(C)c1 | 119 | 
64 | CC1=NN(c2ccccc2)C(=S)/C1=C/Nc1ccc(Br)cc1 | 39 | Activity [4]: inactive
65 | CCOc1c(S)cnn(C2CCCCC2)c1=O | 17.9 | 
66 | CN1C(=O)/C(=C/c2cc([N+](=O)[O-])cc(Br)c2O)SC1=S | 14 | 

Row | SMILES | IC50 [2] [µM] | also measured
67 | CC1=NN(c2ccccc2)C(=S)/C1=C/Nc1ccccc1O | 22 | 
68 | CCOc1c(Cl)cnn(-c2ccccc2)c1=O | > 50 | 
69 | CCn1ncc(SC)c(O)c1=O | > 50 | 
70 | COc1c(Cl)cnn(-c2cccc(F)c2)c1=O | > 50 | 
71 | CCOc1c(Cl)cnn(C2CCCCC2)c1=O | > 50 | 
72 | CCOc1cnn(-c2cccc(Br)c2)c(=O)c1Cl | > 50 | 
73 | CC1=NOC(=O)/C1=N\c1ccc([N+](=O)[O-])cc1 | 17 | 
74 | CCOc1cnn(-c2ccccc2)c(=O)c1S | 4.4 | 
75 | CCOc1c(S)cnn(-c2cc(Cl)cc(Cl)c2)c1=O | 301 | 
76 | Cc1cccc(N2C(=O)/C(=C/c3cc([N+](=O)[O-])cc(Br)c3O)SC2=S)c1 | 15 | 
77 | CCOc1c(Cl)cnn(-c2ccc([N+](=O)[O-])cc2)c1=O | > 50 | 
78 | CC1=NN(c2ccccc2)C(=S)/C1=C/Nc1cc([N+](=O)[O-])ccc1O | 14 | 
79 | CCOc1c(S)cnn(-c2cccc(F)c2)c1=O | 5.5 | 
80 | CCOc1c(S)cnn(-c2cccc(C)c2)c1=O | 3.3 | 
81 | O=c1c(Cl)c(Cl)cnn1-c1cccc(Br)c1 | > 50 | 
82 | CCSc1c(O)cnn(-c2ccccc2)c1=O | > 50 | IC50 [3]: > 50 µM
83 | CC1=NN(c2ccc(Cl)cc2)C(=O)/C1=C/Nc1ccc([N+](=O)[O-])cc1C | 45 | 
84 | COc1c(Cl)cnn(-c2cccc(Br)c2)c1=O | > 50 | 
85 | O=C1/C(=C/c2cc([N+](=O)[O-])cc(Br)c2O)SC(=S)N1c1cccc(Cl)c1 | 17 | 
